What all share (format): protein-complex assay
For assay [1], the target named is T1, GABA-A receptor; alpha-1/beta-3/gamma-2 (Homo sapiens, UniProt P14867+P18507+P28472).
T1 sequence (P14867 whole entry): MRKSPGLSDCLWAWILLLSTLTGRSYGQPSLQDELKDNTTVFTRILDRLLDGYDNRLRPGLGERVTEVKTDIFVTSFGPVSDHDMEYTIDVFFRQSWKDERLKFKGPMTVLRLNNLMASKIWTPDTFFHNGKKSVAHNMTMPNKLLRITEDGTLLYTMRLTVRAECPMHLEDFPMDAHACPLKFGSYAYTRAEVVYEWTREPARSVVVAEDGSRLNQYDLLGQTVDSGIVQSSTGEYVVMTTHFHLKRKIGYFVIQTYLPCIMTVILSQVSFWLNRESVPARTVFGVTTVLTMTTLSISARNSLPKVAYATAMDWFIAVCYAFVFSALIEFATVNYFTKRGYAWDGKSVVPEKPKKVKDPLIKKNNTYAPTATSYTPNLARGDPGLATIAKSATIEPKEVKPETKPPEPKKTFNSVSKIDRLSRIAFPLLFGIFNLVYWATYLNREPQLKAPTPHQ
T1 sequence (P18507 whole entry): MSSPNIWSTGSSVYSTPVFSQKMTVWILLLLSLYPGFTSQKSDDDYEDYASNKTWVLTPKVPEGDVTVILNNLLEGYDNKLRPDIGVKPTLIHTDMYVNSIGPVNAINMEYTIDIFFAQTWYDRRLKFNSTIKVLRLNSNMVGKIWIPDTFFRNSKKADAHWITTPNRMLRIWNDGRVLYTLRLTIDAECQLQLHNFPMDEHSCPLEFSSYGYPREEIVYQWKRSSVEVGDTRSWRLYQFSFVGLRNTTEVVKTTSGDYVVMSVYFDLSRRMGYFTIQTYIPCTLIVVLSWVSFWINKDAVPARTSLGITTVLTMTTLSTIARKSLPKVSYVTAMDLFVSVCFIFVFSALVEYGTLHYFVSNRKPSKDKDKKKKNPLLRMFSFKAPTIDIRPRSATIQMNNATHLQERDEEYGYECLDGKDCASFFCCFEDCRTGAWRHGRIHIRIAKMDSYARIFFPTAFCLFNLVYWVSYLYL
T1 sequence (P28472 whole entry): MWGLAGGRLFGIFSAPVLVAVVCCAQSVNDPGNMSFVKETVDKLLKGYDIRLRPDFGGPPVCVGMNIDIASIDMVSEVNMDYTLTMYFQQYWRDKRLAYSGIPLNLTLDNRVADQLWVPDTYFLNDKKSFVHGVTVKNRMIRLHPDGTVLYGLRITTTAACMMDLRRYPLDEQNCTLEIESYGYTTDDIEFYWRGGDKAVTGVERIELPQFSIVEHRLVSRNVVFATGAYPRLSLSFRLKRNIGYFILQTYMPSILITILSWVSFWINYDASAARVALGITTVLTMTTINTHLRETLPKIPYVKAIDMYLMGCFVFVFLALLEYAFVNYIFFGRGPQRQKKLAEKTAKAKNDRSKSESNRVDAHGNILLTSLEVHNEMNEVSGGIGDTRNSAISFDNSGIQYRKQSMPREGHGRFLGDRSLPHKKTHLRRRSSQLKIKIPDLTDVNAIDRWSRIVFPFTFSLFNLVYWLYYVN
The assay can be described thus: Binding affinity for human recombinant gamma-aminobutyric-acid (GABA) A receptor alpha-1-beta-3-gamma-2.

Assay [2] addresses T2, GABA-A receptor; alpha-2/beta-3/gamma-2 (Homo sapiens, UniProt P18507+P28472+P47869).
T2 sequence (P18507 whole entry): T1 sequence (P18507 whole entry)
T2 sequence (P28472 whole entry): T1 sequence (P28472 whole entry)
T2 sequence (P47869 whole entry): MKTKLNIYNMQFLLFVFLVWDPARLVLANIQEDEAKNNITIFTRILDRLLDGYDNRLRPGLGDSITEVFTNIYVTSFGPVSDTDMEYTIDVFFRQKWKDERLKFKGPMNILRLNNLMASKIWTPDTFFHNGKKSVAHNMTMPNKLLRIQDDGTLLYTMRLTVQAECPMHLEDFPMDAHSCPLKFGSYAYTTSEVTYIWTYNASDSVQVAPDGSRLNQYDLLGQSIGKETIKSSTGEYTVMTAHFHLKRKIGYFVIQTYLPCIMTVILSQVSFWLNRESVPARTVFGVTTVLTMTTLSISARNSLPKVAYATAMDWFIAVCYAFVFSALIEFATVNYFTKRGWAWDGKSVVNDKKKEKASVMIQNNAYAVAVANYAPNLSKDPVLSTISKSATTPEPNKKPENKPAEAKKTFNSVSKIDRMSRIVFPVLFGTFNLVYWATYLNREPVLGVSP
In words: Binding affinity to human recombinant gamma-aminobutyric-acid (GABA) A receptor alpha-2-beta-3-gamma-2.

For assay [3], the target named is T3, GABA-A receptor; alpha-5/beta-3/gamma-2 (Homo sapiens, UniProt P18507+P28472+P31644).
T3 sequence (P18507 whole entry): T1 sequence (P18507 whole entry)
T3 sequence (P28472 whole entry): T1 sequence (P28472 whole entry)
T3 sequence (P31644 whole entry): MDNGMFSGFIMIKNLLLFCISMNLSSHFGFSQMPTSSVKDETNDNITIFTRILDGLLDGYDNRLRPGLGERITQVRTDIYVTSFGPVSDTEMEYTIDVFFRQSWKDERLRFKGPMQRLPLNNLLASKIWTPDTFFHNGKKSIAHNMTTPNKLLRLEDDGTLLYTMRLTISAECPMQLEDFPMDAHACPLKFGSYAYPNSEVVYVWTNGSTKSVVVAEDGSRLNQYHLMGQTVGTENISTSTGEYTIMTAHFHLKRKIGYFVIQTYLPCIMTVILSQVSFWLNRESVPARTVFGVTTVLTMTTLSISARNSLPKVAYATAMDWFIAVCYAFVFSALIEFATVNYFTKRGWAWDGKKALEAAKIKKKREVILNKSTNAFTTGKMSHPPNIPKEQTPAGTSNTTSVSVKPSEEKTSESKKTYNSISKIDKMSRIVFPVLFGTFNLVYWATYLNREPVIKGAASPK
The assay can be described thus: Binding affinity for human recombinant gamma-aminobutyric-acid (GABA) A receptor alpha-5-beta-3-gamma-2.

The target of assay [4] is T4, GABA-A receptor; alpha-3/beta-3/gamma-2 (Homo sapiens, UniProt P18507+P28472+P34903).
T4 sequence (P18507 whole entry): T1 sequence (P18507 whole entry)
T4 sequence (P28472 whole entry): T1 sequence (P28472 whole entry)
T4 sequence (P34903 whole entry): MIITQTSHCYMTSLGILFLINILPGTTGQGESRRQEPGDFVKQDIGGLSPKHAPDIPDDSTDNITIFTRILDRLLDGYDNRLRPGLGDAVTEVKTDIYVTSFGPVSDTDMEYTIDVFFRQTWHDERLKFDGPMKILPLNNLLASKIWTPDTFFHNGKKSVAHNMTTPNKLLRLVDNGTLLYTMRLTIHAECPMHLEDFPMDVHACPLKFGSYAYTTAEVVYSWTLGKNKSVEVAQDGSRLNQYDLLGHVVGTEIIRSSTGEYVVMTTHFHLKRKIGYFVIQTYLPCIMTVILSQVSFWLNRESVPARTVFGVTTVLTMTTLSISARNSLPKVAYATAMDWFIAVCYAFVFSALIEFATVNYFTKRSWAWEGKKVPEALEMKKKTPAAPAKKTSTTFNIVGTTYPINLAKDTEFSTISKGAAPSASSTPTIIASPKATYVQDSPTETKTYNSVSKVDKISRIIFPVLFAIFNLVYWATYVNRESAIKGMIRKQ
In words: Binding affinity for human recombinant gamma-aminobutyric-acid (GABA) A receptor alpha-3-beta-3-gamma-2.

Assay [5] concerns the target GABA-A receptor; alpha-6/beta-3/gamma-2 (Homo sapiens, UniProt P18507+P28472+Q16445). The assay can be described thus: Binding affinity for human recombinant gamma-aminobutyric-acid (GABA) A receptor alpha-6-beta-3-gamma-2. An outline of the steps: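 Ltk⁻ cells expressing human α6β3γ2 were harvested by scraping into PBS, centrifuged at 3000g and resuspended in 10 mM KH₂PO₄/100 mM KCl (pH 7.4). Incubation was 1 h at 4 °C with filter harvest and scintillation counting.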

GABA-A receptor; alpha-6/beta-3/gamma-2, sequence (Q16445 whole entry, one chain of several): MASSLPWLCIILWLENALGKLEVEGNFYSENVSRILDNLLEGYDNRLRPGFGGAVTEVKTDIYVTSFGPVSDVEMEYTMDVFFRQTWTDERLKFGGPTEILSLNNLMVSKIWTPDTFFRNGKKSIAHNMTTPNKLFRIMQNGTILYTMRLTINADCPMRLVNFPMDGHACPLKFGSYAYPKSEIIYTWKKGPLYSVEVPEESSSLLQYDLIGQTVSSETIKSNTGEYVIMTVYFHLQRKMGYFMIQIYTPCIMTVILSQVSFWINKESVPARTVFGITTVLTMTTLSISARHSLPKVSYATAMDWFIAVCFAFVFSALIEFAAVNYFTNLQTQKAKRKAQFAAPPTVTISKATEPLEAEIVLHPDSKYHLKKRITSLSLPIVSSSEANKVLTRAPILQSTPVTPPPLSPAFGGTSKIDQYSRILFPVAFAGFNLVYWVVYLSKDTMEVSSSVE

Turning to `O=c1c2cnc3ccccc3c2[nH]n1-c1ccc(Br)cc1`, the Ki (in general, the equilibrium dissociation constant of an inhibitor or competing ligand from its target) in assay [1] turned out to be 0.18 nM; in assay [2], 0.21 nM; in assay [3], 1.3 nM; in assay [4], 0.25 nM; in assay [5] it was 40 nM.
Consider `COc1ccc2ncc3c(=O)n(-c4ccccc4)[nH]c3c2c1`, for which the Ki in assay [1] is 0.11 nM; in assay [2], 0.1 nM; in assay [3], 0.2 nM; in assay [4], 0.09 nM; in assay [5], > 10 nM.
Take `CCCOc1ccc2[nH]c3cnc(C(=O)NN)c(COC)c3c2c1`: the Ki in assay [1] is 46 nM; in assay [2], 422 nM; in assay [3] it was 108 nM; in assay [4], 400 nM; in assay [5], > 300 nM.
With `Fc1ccc2c(c1)[nH]c1c3c4ccccc4nc-3c[nH]c12`, the Ki in assay [1] is 5.1 nM; in assay [2], 10.4 nM; in assay [3], 260 nM; in assay [4] it was 18.4 nM; in assay [5], > 10000 nM.
Turning to `Clc1cc2c(cn1)[nH]c1ccccc12`, the Ki in assay [1] is 60.4 nM; in assay [2] it was 125 nM; in assay [3], 1000 nM; in assay [4], 126 nM; in assay [5], > 10000 nM.
Turning to `C[Si](C)(C)C#Cc1ccc(-n2[nH]c3c(cnc4ccccc43)c2=O)cc1`, the Ki in assay [1] is 3 nM; in assay [2] it was 3.7 nM; in assay [3], 24 nM; in assay [4], 4.7 nM; in assay [5], > 1000 nM.
On to `c1ccc2c(c1)[nH]c1c2ncc2[nH]c3ccccc3c21`, for which the Ki is 1.1 nM in assay [1]; 1.2 nM in assay [2]; 40.3 nM in assay [3]; 1.1 nM in assay [4]; > 1000 nM in assay [5].
With `CCCCCCCCOc1ccc2c(c1)c1c(CC)c(C(=O)OCC)ncc1n2C`, the Ki in assay [1], in assay [2], in assay [3], in assay [4] and in assay [5] was > 1000 nM throughout.
On to `CC(C)(C)OC(=O)c1ncn2c1[C@@H]1CCCN1C(=O)c1c(Br)cccc1-2` [BRETAZENIL], for which the inhibition constant (Ki) in assay [1] was determined as 0.35 nM; in assay [2] it was 0.64 nM; in assay [3], 0.5 nM; in assay [4] it was 0.2 nM; in assay [5], 12.7 nM.
In the same order, the values of `CN1C(=O)CN=C(C2CCC2)c2cc(F)ccc21` are > 300 nM, > 300 nM, > 300 nM, > 300 nM and > 300 nM.
Turning to `c1ccc2c(c1)[nH]c1cnc3c(nc4ccccn43)c12`, the Ki in assay [1] was 105 nM; in assay [2], 228 nM; in assay [3], > 3000 nM; in assay [4], 284 nM; in assay [5], > 10000 nM.
With `O=c1c2c[nH]c3ccc(Br)cc3c-2nn1-c1ccccc1`, the inhibition constant Ki is 0.06 nM in assay [1]; 0.08 nM in assay [2]; 0.12 nM in assay [3]; 0.05 nM in assay [4]; 4 nM in assay [5].
Regarding `S=C=Nc1cc2c3ccccc3nc-2c[nH]1`, the Ki in assay [1] was 67.2 nM; in assay [2] it was 120 nM; in assay [3] it was > 3000 nM; in assay [4], 141 nM; in assay [5] it was > 10000 nM.
For `c1ccc2c(c1)[nH]c1cnc3c4cccnc4[nH]c3c12`, in that order: 2.2 nM, 11.5 nM, 200 nM, 16.3 nM and > 10000 nM.
Turning to `CN1C(=O)CN=C(c2ccco2)c2cc(Cl)ccc21`, the inhibition constant Ki in assay [1] is > 0.23 nM; in assay [2], > 0.17 nM; in assay [3], > 0.44 nM; in assay [4], > 0.12 nM; in assay [5], > 300 nM.
`C#Cc1ccc2ncc3c(=O)n(-c4ccccc4)[nH]c3c2c1`: the Ki in assay [1] turned out to be 0.08 nM; in assay [2], 0.06 nM; in assay [3], 0.08 nM; in assay [4], 0.02 nM.

Source of the values: ChEMBL document CHEMBL1132940, “Pharmacophore/receptor models for GABA(A)/BzR subtypes (alpha1beta3gamma2, alpha5beta3gamma2, and alpha6beta3gamma2) via a comprehensive ligand-mapping approach” (J Med Chem, 2000).
